High-throughput results (PubChem BioAssay)
Runt-SMMHC FRET: Runt domain-CBFb-SMMHC interaction inhibition | 220,000 compounds, 0.74% hits | Cerulean-Runt/Venus-CBFb-SMMHC FRET ratio 530/480, 1 h | Q01196+Q13951 | inhibition, % at 20 µM | AID 1434;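 active means mean inhibition across duplicate retests at 20 µM reaching about 50%, limit read from the data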;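 further: 0% = DMSO wells and 100% = wells with excess untagged CBFb-SMMHC; inhibitors lower the FRET ratio by blocking Runt binding to CBFb-SMMHC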
Runt-CBFb FRET: Runt domain-CBFb interaction inhibition. Q01196+Q13951. Cerulean-Runt/Venus-CBFb FRET ratio 530/480, 1 h. inhibition, % at 20 µM. 220,000 compounds, 0.46% hits. AID 1496;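 active means inhibition over about 50% at 20 µM in the single-dose screen, limit read from the data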;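 further: 0% = DMSO wells and 100% = excess unlabeled CBFb competitor control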
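Buffer or medium: Tris pH 7.5 buffer with BSA. Assay system: Cerulean-labeled Runt domain protein. Amount: each fluorescent fusion protein 100 nM. Read-out basis: loss of energy transfer signal. Incubation: 1 h compound exposure, room temperature. Probe or stimulus: Venus-CBFb binding partner, 100 nM. Detection: FRET, excitation 422 nm, emission at 530 and 480 nm.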
Hck Nef HTS: inhibitors of human Hck kinase activated by Nef | 220,000 compounds, 0.68% hits | P08631 | AID 463187 | inhibition, % at 20 µM | Recombinant Hck-YEEI plus Nef, Z-Lyte FRET kinase assay;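 active means Hck-Nef kinase inhibition above about 50%, limit read from the data; inactive means inhibition below that limit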;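 further: 0% = DMSO with Hck plus Nef and 100% = Hck alone without Nef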
Target sequence (P08631 whole entry, looked up): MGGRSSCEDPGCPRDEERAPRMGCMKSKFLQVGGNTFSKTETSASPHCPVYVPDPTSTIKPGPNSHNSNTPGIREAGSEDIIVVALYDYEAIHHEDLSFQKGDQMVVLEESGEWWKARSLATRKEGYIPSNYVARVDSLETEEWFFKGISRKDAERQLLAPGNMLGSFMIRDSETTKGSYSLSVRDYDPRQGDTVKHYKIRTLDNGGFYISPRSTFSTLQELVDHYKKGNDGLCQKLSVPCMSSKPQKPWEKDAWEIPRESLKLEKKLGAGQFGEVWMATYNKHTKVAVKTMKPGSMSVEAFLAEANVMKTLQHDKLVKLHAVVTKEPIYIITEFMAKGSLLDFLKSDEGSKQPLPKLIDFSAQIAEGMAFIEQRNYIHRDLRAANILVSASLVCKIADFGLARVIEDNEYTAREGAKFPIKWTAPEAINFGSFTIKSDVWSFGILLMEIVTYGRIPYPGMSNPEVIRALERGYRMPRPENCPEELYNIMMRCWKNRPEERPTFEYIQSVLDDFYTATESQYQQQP
RanGTP-Impb inh: disruptors of Ran-importin-beta complex formation – biochemical, FRET, CFP-Ran, YFP-importin-beta, homogeneous, primary screen; cell-free CFP-Ran/YFP-importin-beta FRET ratio; inhibition, % (concentration not given with the values); 300,000 compounds, 1.1% hits; AID 2216;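 active means more than half of the replicate wells show a fall in the fluorescence ratio signal beyond about 16%, limit read from the data, passing the limit was not always enough; inconclusive means exactly half of the replicate wells pass the set limit; inactive means fewer than half of replicates pass the limit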;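 further: 0% = DMSO wells and 100% = Ran loaded with GDP instead of GTP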
Hck-Nef confirm: Hck-Nef kinase inhibition, confirmation; calls only at 10 µM; AID 463188; 1,300 compounds, 28% hits; Recombinant Hck-YEEI:Nef, Z-Lyte FRET kinase assay; shares compounds with Hck Nef HTS;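 active means average inhibition of at least 50%, with Z-scores no higher than 3 in both the phospho-tyrosine peptide and fluorescence counterscreens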
The depositor's hits bear a star. Most compounds without a hit are left out; they make up all but 1.9% or so of the library.

Results for CC1(C)Cc2c(C#N)c(NCC3CCCO3)nc(-c3ccco3)c2CO1 (stereo unspecified) ?
Runt-SMMHC FRET: 6.1; Runt-CBFb FRET: 11.3; Hck Nef HTS: 55.9*; RanGTP-Impb inh: 9.2; Hck-Nef confirm: inactive

Results for O=C(O)CCCN1C(=O)/C(=C/C=C/c2ccco2)SC1=S ?
Runt-SMMHC FRET: -2.7; Runt-CBFb FRET: 45.5; Hck Nef HTS: 83.5*; RanGTP-Impb inh: -8.8; Hck-Nef confirm: inactive

Results for CC1=C(C#N)C(=O)NC(=O)/C1=C/c1ccc(-c2ccc(S(N)(=O)=O)cc2)o1 ?
Runt-SMMHC FRET: 13.6; Runt-CBFb FRET: 22.1; Hck Nef HTS: 51.5*; RanGTP-Impb inh: -2.7; Hck-Nef confirm: inactive

Results for CCCN1CCc2c(sc(NC(=O)Cc3ccc(F)cc3)c2C(N)=O)C1 ?
RanGTP-Impb inh: 133.3*

Results for CC1CN(c2ccccc2)CCN1Cc1nc(Cc2ccccc2)no1 (stereo unspecified) ?
Runt-SMMHC FRET: -0.5; Runt-CBFb FRET: -0.6; Hck Nef HTS: 17.3; RanGTP-Impb inh: -1.5

What do the screens show for `O=C(NN1C(=O)/C(=C/C=C/c2ccco2)SC1=S)c1ccccc1O`?
Runt-SMMHC FRET: -5.6; Runt-CBFb FRET: 26.9; Hck Nef HTS: 82.6*; RanGTP-Impb inh: -0.9; Hck-Nef confirm: active

Results for CCOC(=O)/C(=N/Nc1ccccc1)Sc1nnc(CCc2ccccc2)n1-c1ccccc1 ?
Runt-SMMHC FRET: 2.5; Runt-CBFb FRET: -4.7; Hck Nef HTS: 2.9

How did Cc1cc(-c2csc(NC(=O)c3cc4ccccc4o3)n2)c(C)n1C do in these assays?
Runt-SMMHC FRET: -32.5; Runt-CBFb FRET: -7.7; Hck Nef HTS: 59.4*; RanGTP-Impb inh: 4.4; Hck-Nef confirm: inactive

What do the screens show for `O=C(Cn1nc(CNc2ccc(Br)cc2)[n+]2c1CCCCC2)c1ccc([N+](=O)[O-])cc1`?
Runt-SMMHC FRET: 0.7; Runt-CBFb FRET: 0.3; Hck Nef HTS: 17.3; RanGTP-Impb inh: 5.4

How did CC(C)(C)OC(=O)N1CCC(C(=O)N2CCCCCC2)CC1 do in these assays?
Runt-SMMHC FRET: -3.5; Runt-CBFb FRET: 0.5; Hck Nef HTS: -9.1; RanGTP-Impb inh: -2.4

What do the screens show for `CC(/C=C1\SC(=S)N(NS(=O)(=O)c2ccc(C)cc2)C1=O)=C\c1ccccc1`?
Runt-SMMHC FRET: -5.2; Runt-CBFb FRET: -5.9; Hck Nef HTS: 99.1*; RanGTP-Impb inh: 0.2; Hck-Nef confirm: active

Results for O=C(OCc1nc2ccccc2s1)c1cc2ccccc2oc1=O ?
Runt-SMMHC FRET: -0.9; Runt-CBFb FRET: -0.4; Hck Nef HTS: 2.6; RanGTP-Impb inh: 2.7

Results for Cc1ccc(/C=C2/SC(=S)N(c3ccc(S(=O)(=O)Nc4nccs4)cc3)C2=O)cc1 ?
Runt-SMMHC FRET: -13.3; Runt-CBFb FRET: -2.9; Hck Nef HTS: 59.5*; RanGTP-Impb inh: -0.1; Hck-Nef confirm: inactive

Results for CNC(=S)N(CCN(C)C)Cc1cc2cc3c(cc2[nH]c1=O)OCO3 ?
RanGTP-Impb inh: -20.8

What do the screens show for `O=C(N/N=C/C(Cl)=C/c1ccc([N+](=O)[O-])cc1)C(=O)Nc1ccccc1C(=O)O`?
Runt-SMMHC FRET: -4.7; Runt-CBFb FRET: 0.6; Hck Nef HTS: 12.5; RanGTP-Impb inh: 2.9

How did COc1ccc(/C=C2\SC(=N)N(c3ccc(F)cc3)C2=O)cc1OC do in these assays?
Runt-SMMHC FRET: -7.3; Runt-CBFb FRET: -0.9; Hck Nef HTS: 62.6*; RanGTP-Impb inh: 2.6; Hck-Nef confirm: active

Results for Nc1cc(=O)[nH]c(SCC(=O)Nc2cccc(Cl)c2Cl)n1 ?
Runt-SMMHC FRET: -3.6; Runt-CBFb FRET: 4.0; Hck Nef HTS: 25.4; RanGTP-Impb inh: 1.5

How did CC1=Nc2ccccc2/C1=C\c1nc(-c2ccccc2)oc1O do in these assays?
Runt-SMMHC FRET: -25.9; Runt-CBFb FRET: -18.0; Hck Nef HTS: 3.3; RanGTP-Impb inh: -0.9

What do the screens show for `Cc1ccc(-c2nc3c(c(=O)[nH]c(=O)n3Cc3ccccc3)n2C)s1`?
Runt-SMMHC FRET: -15.1; Runt-CBFb FRET: -5.0; Hck Nef HTS: 57.9*; RanGTP-Impb inh: inconclusive; Hck-Nef confirm: inactive

What do the screens show for `Fc1ccc(-c2csc(Nc3ccccn3)n2)cc1`?
RanGTP-Impb inh: 5.9

How did CCCC(=O)Nc1ccc(Cl)c(NC(=O)c2cccc(OC)c2)c1 do in these assays?
Runt-SMMHC FRET: 1.6; Runt-CBFb FRET: 3.5; Hck Nef HTS: 60.4*; RanGTP-Impb inh: inconclusive; Hck-Nef confirm: inactive

Results for CCN(CC)S(=O)(=O)c1cc(OC)c(Cl)cc1OC ?
Runt-SMMHC FRET: -1.5; Runt-CBFb FRET: -1.5; Hck Nef HTS: 3.2; RanGTP-Impb inh: -3.2

Results for O=C(Nc1ccc(-n2nncc2-c2ccco2)cc1)c1cc2ccccc2oc1=O ?
Runt-SMMHC FRET: -33.3; Runt-CBFb FRET: 3.8; Hck Nef HTS: 51.3*; RanGTP-Impb inh: -1.4; Hck-Nef confirm: active

Results for O=C(O)C(Cc1ccccc1)N1C(=O)/C(=C/C=C/c2ccco2)SC1=S (stereo unspecified) ?
Runt-SMMHC FRET: -23.1; Runt-CBFb FRET: 21.6; Hck Nef HTS: 91.8*; RanGTP-Impb inh: -3.3; Hck-Nef confirm: active

How did O=c1oc2c(CN3CCOCC3)c(O)ccc2c2c1CCCC2 do in these assays?
Runt-SMMHC FRET: 66.2*; Runt-CBFb FRET: 41.5; Hck Nef HTS: 54.2*; RanGTP-Impb inh: 33.3*

What do the screens show for `Cc1ccc(NC(=O)CN(C)Cc2nc3c(Br)cc(Br)cc3c(=O)[nH]2)cc1`?
Runt-SMMHC FRET: -5.3; Runt-CBFb FRET: -6.5; Hck Nef HTS: 73.9*; RanGTP-Impb inh: -3.7; Hck-Nef confirm: active

Results for O=C(CN1C(=O)NC2(CCCC2)C1=O)Nc1ccccc1F ?
Runt-SMMHC FRET: -1.2; Runt-CBFb FRET: 1.4; Hck Nef HTS: -1.6; RanGTP-Impb inh: -0.7

What do the screens show for `COC(=O)c1cc(S(=O)(=O)N(Cc2ccccc2)C(C)(C)C)c[nH]1`?
RanGTP-Impb inh: -0.8

What do the screens show for `CCC(C)n1c(NC(=O)c2ccccc2)c(C#N)c2nc3ccccc3nc21` (stereo unspecified)?
Runt-SMMHC FRET: 65.7*; Runt-CBFb FRET: 15.6; Hck Nef HTS: 11.6; RanGTP-Impb inh: 20.7*

What do the screens show for `COc1cc([N+](=O)[O-])cc(/C=N/NC(=O)C(C)Nc2ccccc2C)c1O` (stereo unspecified)?
Runt-SMMHC FRET: -0.8; Runt-CBFb FRET: -4.7; Hck Nef HTS: 101.3*; RanGTP-Impb inh: -2.4; Hck-Nef confirm: active

Results for CC1=NOC(=O)/C1=C\c1ccc(-c2ccccc2Br)o1 ?
Runt-SMMHC FRET: 62.2; Hck Nef HTS: 51.7*; RanGTP-Impb inh: 0.4; Hck-Nef confirm: inactive

Results for COc1ccc(N(C(C)=O)S(=O)(=O)c2cccc3cccnc23)cc1 ?
Runt-SMMHC FRET: -6.2; Runt-CBFb FRET: -3.4; Hck Nef HTS: 2.7; RanGTP-Impb inh: 0.2

Results for Cc1ccc(S(=O)(=O)C(C#N)c2nc3ccccc3nc2N2CCCCC2)cc1 (stereo unspecified) ?
Runt-SMMHC FRET: -111.2; Runt-CBFb FRET: -39.4
